High-throughput results (PubChem BioAssay)
Sampled rows, rich in hits. Any-hit rate of the full collection: about 9.8%.
Lmaj promast: reduces viability of Leishmania major promastigotes; inhibition, % at 10 µM; resazurin fluorescence viability; hit rate 9% among 200,000; in the data active = inhibition above about 50%;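 note: promastigotes grown with compound for 44 hours at 28 °C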
PMI activator: activators of human phosphomannose isomerase; P34949; purified human PMI, coupled resazurin fluorescence, 20 min; hits give high values; 1 = vehicle control, 0 substrate-free wells; activation factor at 20 µM; hit rate 0.005% among 190,000;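 active = activation factor of 2 or more at 20 µM, relative to plate controls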
Target sequence (P34949 whole entry, looked up): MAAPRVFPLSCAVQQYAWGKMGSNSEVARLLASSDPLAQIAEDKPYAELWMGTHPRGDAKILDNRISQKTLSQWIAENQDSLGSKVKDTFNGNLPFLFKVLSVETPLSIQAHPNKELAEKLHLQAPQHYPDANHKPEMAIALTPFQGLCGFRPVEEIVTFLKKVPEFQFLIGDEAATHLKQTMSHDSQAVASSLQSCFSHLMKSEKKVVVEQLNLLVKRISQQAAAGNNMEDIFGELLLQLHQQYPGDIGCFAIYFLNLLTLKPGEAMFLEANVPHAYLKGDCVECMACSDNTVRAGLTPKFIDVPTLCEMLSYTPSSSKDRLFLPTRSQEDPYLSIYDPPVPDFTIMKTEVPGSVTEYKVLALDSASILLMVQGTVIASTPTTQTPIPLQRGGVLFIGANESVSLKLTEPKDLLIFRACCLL
PMI act satM6P: PMI (human) activation, high substrate; coupled PMI enzyme assay, resazurin fluorescence, 20 min; hits give high values; 1 = untreated enzyme, 0 = substrate-free blank; activation factor at 20 µM; hit rate 0.34% among 190,000;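 active = activation factor of 2 or more at 20 µM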
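Test system – human PMI in coupled enzyme assay · Timing – 20 min incubation at room temperature · Detection – Diaphorase-driven resazurin-to-resorufin fluorescence, excitation 544, emission 590 nm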
m-calpain inh: inhibitors of pig calpain II; purified calpain II, fluorogenic peptide substrate, 30 min; inhibition, % at 16 µM; hit rate 0.37% among 220,000;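 active = inhibition above about 50%, limit read from the data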
WT yeast gro inh: growth inhibition of WT yeast, mitochondrial fusion screen; mitochondrial fusion phenotypic screen, WT strain; inhibition, % at 10 µM; hit rate 2.1% among 190,000; AID 1362; in the data active = inhibition above about 58%; tested in S. cerevisiae
Rad51 HR inh: blocks human Rad51 in homologous recombination; AID 1385; inhibition, % at 10 µM; Q06609; hit rate 0.085% among 200,000; hRad51 DNA strand exchange, fluorescence dequenching;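 active = inhibition above 40% at the single screening dose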
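Read-out basis: percent inhibition relative to plate controls and blanks / Assay system: human Rad51 nucleoprotein filaments preassembled on unlabelled ssDNA / Timing: filaments 15 min 37 °C, then compound 30 min / Control set: per-plate controls and blanks / Technique: fluorescence dequenching at 485/520 nm / Compound: 10 µM final, single point / Also added: Fluorescein- and BHQ1-tagged 47-mer duplex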
Of the large screens only hits and unclear results are named; the others gave an inactive call.

COc1ccc(-c2nn(C)c3sc(C(=O)N4CCOCC4)cc23)cc1OC	none
CCCCCCn1c(CN2CCCCC2CC)nc2c1c(=O)n(C)c(=O)n2C (centres undefined)	Lmaj promast 60
Cc1cccc(C(=O)NC2=NCCS2)c1	none
Cc1ccc(-n2cc(C(=O)c3ccc(N4CCN(C)CC4)cc3)nn2)cc1Cl	Lmaj promast 100.5
COc1cc(NC(=O)c2cccc(Cl)c2)c(OC)cc1NC(=O)CN1CCOCC1	Lmaj promast 85
CCN1c2ccccc2N(C)C1(C)c1ccccc1 (centres undefined)	Lmaj promast 98.6
OCC1(Cc2ccccc2)CCN(Cc2ccc(-c3ccco3)cc2)CC1	Lmaj promast 91
CCOC(=O)N1CCC(N2CCN(Cc3ccc(F)c(F)c3)C(CCO)C2)CC1 (centres undefined)	Lmaj promast 84 (no result: PMI activator, PMI act satM6P)
O=C(COc1cccc2ccccc12)Nc1nc2ccccc2[nH]1	WT yeast gro inh 67
O=C(NC1CC1)C1=C[C@H](c2csc3ccccc23)C[C@H](OCCCCO)O1	Lmaj promast 85
O=C(Oc1c(CN2CCOCC2)cc(Cl)c2cccnc12)c1ccccc1	Lmaj promast 100.3
CC1(c2ccccc2)CC(C)(C)N2C(=O)C3(C(C#N)=C(N)Oc4cc(O)ccc43)c3cccc1c32 (centres undefined)	none
COC(=O)c1ccc(CSc2nc3c(c(=O)n2-c2ccc(C)cc2)SCC3)o1	Lmaj promast 97
NNc1nc2c(F)cc(F)cc2s1	Lmaj promast 95
CC(=O)Nc1ccc(S(=O)(=O)n2cnc3cc(C)c(C)cc32)cc1	Lmaj promast 66.8 (no result: Rad51 HR inh)
CCCCN1C(=O)Nc2ccccc2S1(=O)=O	none (no result: Rad51 HR inh)
CCOC(=O)C1(Cc2ccccc2C(F)(F)F)CCN(C2CCN(C(C)=O)CC2)CC1	Lmaj promast 77 (no result: Rad51 HR inh)
COC(=O)[C@@]1(Cc2ccc(F)cc2)[C@H]2c3cc(C(=O)N(C)C)n(Cc4ccc(OC)c(OC)c4)c3C[C@H]2CN1C(=O)c1ccccc1	none
Cc1ccc(S(=O)(=O)Nc2ccccc2CNc2cccc(C)n2)cc1	none
Cc1noc(C)c1COc1cccc(C(=O)Nc2ccc(C#N)cc2)c1	Lmaj promast 82.8
CCCCNC(=S)N1CCN(C(c2ccccc2)c2ccccc2)CC1	WT yeast gro inh 66
Cc1ccc(C)c(/C=N/Nc2nc3ccccc3c(=O)n2O)c1	none (no result: Lmaj promast, PMI activator, PMI act satM6P, WT yeast gro inh)
Cc1[nH]c2ccc(F)cc2c1CCN(Cc1cccnc1)C(=S)Nc1cccc(F)c1	Lmaj promast 100
FC(F)(F)c1ccc(C2[C@H]3CN(CC4CCCCC4)[C@H](c4ccccc4)C34CC2(c2cccnc2)C4)cc1 (some centres undefined)	none (no result: Lmaj promast, PMI activator, PMI act satM6P, WT yeast gro inh)
COc1ccc(OC2C(=O)N(Cc3ccc4c(c3)OCO4)C2c2sccc2C)cc1 (centres undefined)	Lmaj promast 92
O=C(NNC1=Nc2cccc3cccc1c23)c1ccccc1Br	Lmaj promast 53
Cc1cccc(NC(=O)c2ccc(NC(C)c3ccccc3)c([N+](=O)[O-])c2)n1 (centres undefined)	none (no result: Rad51 HR inh)
CC1(C)CC(=O)C(N=Nc2cc(Cl)c(Cl)c(Cl)c2)=C(O)C1	none
COc1ccc(CNC(=O)C(=O)NCCCn2ccnc2)cc1	none (no result: PMI activator, PMI act satM6P)
CN1CCN(c2ccc(NC(=O)c3cccc(OCc4ccccc4)c3)cc2)CC1	Lmaj promast 100 (no result: Rad51 HR inh)
O=C(CC(Nc1ccccc1)c1ccccc1)C1CC1 (centres undefined)	none (no result: Lmaj promast, PMI activator, PMI act satM6P, WT yeast gro inh)
CCOc1ccccc1-n1nnnc1SCC(=O)NCc1ccco1	none
COc1ccc(S(=O)(=O)N2CCCCC2)cc1	none
Nc1ccc(N(c2ccccc2)c2ccc(N)cc2)cc1	Lmaj promast 100
COCCn1nnnc1C(C(C)C)N(Cc1ccccc1)Cc1cc2cc(OC)ccc2[nH]c1=O (centres undefined)	none
CN(C)c1ccnc(-n2cccc2/C=N/OCc2ccccc2)c1C#N	none
O=C(CNc1n[nH]c(=O)[nH]c1=O)N/N=C/C1CC=CCC1 (centres undefined)	none (no result: Lmaj promast, PMI activator, PMI act satM6P, WT yeast gro inh, Rad51 HR inh)
